FN deposit inh – fibronectin deposition inhibition | AH1F fibroblasts, Alexa488-fibronectin deposition fluorescence, overnight | inhibition, % at 12.6 µM | 350,000 compounds, 0.086% hits;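 active means mean inhibition across replicates of 30% or more, regardless of how many single replicates reach that level; inconclusive means mean under 30% yet at least half of replicates reach 30%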;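 further: positive control wells lacked labelled fibronectin entirely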
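Assay system: AH1F fibroblasts / Quantity: 10000 cells per well / Medium: DMEM plus 2% serum, read in PBS / Reagent: labelled fibronectin 24 nM / Dosing: single dose, pinned / Times: 1 h cell attachment, overnight exposure to compound and label / Signal: fluorescence, ex 485 nm, em 525 nm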
EWS-Fli inh – EWS/Fli transcriptional activity inhibition; A673 NR0B1-luciferase reporter, viability-normalised; inhibition, % at 12.6 µM; 350,000 compounds, 0.67% hits; AID 651661;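 active means mean inhibition of at least 50% after viability correction, with every replicate also passing that limit; inconclusive means mean reaches 50% but only one of two replicates passes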;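 further: firefly luciferase signal divided by Alamar Blue viability fluorescence both relative to DMSO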
PAX8 reporter – PAX8 transcriptional activity inhibition; 360,000 compounds, 1.2% hits; inhibition, % at 12.6 µM; RMG-I TPO-luciferase reporter, SteadyGlo, 24 h;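 active means mean replicate inhibition at least 60% with every replicate also reaching 60%; inconclusive means only one of the two criteria is met; inactive means mean below 60% and not all replicates reaching 60%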;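 further: luciferase light reporting Pax8 driven TPO promoter activity; plate controls were median of neutral control wells for no effect and mitoxantrone controls for full effect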
Glyco luc inh – blocks N-linked glycosylation in D54 reporter cells; D54 ERlucT glycosylation luciferase reporter, 24 h; percent of 100 nM tunicamycin response; reporter increase, % at 12.5 µM; 360,000 compounds, 0.23% hits; AID 588692;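 active means mean luciferase reporter signal, scaled so untreated is 0 and the glycosylation-blocking control 100, at or above a set limit in every replicate; inconclusive means mean reaches the limit but not every replicate does; inactive means mean below the limit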;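 further: luciferase carries N-glycosylation sites so blocking glycosylation raises the light; 0% = median of neutral control wells and 100% = median of 100 nM tunicamycin wells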
AF4-AF9 inh – blocks AF4 peptide binding to human AF9; P42568; AlphaScreen, biotin-AF4 peptide binding to FLAG-AF9; inhibition, % at 10 µM; 350,000 compounds, 0.47% hits;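 active means every replicate reaching a set inhibition limit, whatever the replicate mean, cut at about 25% in these data; inconclusive means mean inhibition reaches that limit but some replicates miss it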;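 further: 0% = plate neutral control median and 100% = total signal loss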
Target sequence (P42568 whole entry, looked up): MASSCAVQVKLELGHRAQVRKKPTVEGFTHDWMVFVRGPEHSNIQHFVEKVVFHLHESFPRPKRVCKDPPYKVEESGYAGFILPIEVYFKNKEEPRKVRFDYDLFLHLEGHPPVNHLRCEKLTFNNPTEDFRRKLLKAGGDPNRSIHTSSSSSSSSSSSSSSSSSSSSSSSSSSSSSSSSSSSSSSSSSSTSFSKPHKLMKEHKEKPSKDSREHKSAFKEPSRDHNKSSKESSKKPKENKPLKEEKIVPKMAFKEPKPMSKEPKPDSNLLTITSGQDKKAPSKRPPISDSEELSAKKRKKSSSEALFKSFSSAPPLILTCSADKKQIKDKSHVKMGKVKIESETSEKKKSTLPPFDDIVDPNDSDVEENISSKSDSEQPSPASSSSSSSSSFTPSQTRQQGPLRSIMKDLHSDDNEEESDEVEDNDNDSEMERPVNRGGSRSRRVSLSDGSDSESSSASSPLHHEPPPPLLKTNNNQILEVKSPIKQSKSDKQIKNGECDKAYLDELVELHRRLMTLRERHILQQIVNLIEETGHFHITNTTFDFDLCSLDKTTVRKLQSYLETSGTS
HIV Env fusion – inhibitors of HIV Env-mediated cell fusion; HeLa-JRFL Env/CEM21 cell fusion, luciferase; inhibition, % at 12.3 µM; 360,000 compounds, 1.1% hits; AID 651610;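 active means mean replicate inhibition score of at least 50 and every replicate individually at or above 50; inconclusive means only one of the two criteria met; inactive means mean below 50 and not all replicates reaching 50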;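 further: 0% = plate neutral controls and 100% = maraviroc near 300 nM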
An asterisk follows results filed as active; i = inactive; ? = inconclusive; · = not tested or not shown; ! = a repeat was not active; [ ] = another dose, or the depositor's remark. This is a sample that favours compounds with a hit; in the whole collection about 2.5% have one here.

SMILES	FN deposit inh	EWS-Fli inh	PAX8 reporter	Glyco luc inh	AF4-AF9 inh	HIV Env fusion
Cc1noc(C)c1NC(=O)N(C)C[C@@H]1Oc2ccc(NS(C)(=O)=O)cc2CC(=O)N([C@@H](C)CO)C[C@@H]1C	·	2.9	6.4	·	·	7.6[16.7 µM]
COc1ccc(-c2cc(C(F)(F)F)nc(S(=O)(=O)CCCC(=O)Nc3cc(C)on3)n2)cc1OC	14.7	5.0	89.9*	-10.5	-1.4	8.8
O=c1[nH]c(CN2CCN(c3ccc(O)cc3)CC2)nc2scc(-c3ccc(Cl)cc3)c12	10.4	59.8*	?	10.0	10.1	-49.0
CC1CCN(CCOc2ccc(OCc3ccccc3)cc2)CC1	0.5	-22.3	118.4*	-4.2	8.8	·
CCOCCc1nnc(NC(=O)CCS(=O)(=O)c2ccccc2)s1	0.0	-28.4	65.4*	-9.8	-4.7	8.8
COc1ccc2c3c(n(C)c2c1)[C@@H](CO)N(C(=O)Nc1ccc(F)cc1)CC31CCN(C(=O)Cc2ccncc2)CC1	·	6.2	·	·	2.4	·
CNc1cc(C)nc(-n2nc(C)cc2C)n1	·	·	·	0.3	·	·
COc1cccc(-c2ccc(C3[C@@H]4CN(Cc5cccc(F)c5)C[C@H]3N4)cc2)c1 (stereo partly drawn)	-2.5	-11.5	75.3*!	·	13.6	·
O=C(NCC1CC1)[C@@H]1[C@@H](CO)[C@@H]2Cn3c(ccc(C4=CCCCC4)c3=O)[C@@H]2N1Cc1ccccc1F	·	-2.4	·	·	7.0	·
COc1cc(C(=O)NCC2CCCO2)ccc1OCc1ccc(Cl)cc1 (stereo not drawn)	-3.4	-21.1	-36.7	-0.7	0.6	·
CO[C@H]1CN(C)C(=O)c2cc(NC(=O)c3cccc(Oc4ccccc4)c3)ccc2OC[C@H](C)NC[C@@H]1C	15.6	15.7	·	·	·	·
Cc1cccc(S(=O)(=O)N[C@@H]2CC[C@H](CCNC(=O)c3cnccn3)O[C@H]2CO)c1	5.0	-3.0	-3.2	·	-0.8	14.0[16.7 µM]
COc1ccc(-c2nc(CSCC(=O)NCc3ccco3)c(C)o2)cc1	·	·	·	-1.5	·	·
O=C(Nc1ccc(C(F)(F)F)cc1)Nc1ccc2c(c1)[C@@H]1C[C@@H](CC(=O)N3CCc4ccccc4C3)O[C@H](CO)[C@@H]1O2	-6.2	-0.5	75.9*	·	-5.2	-21.7[16.7 µM]
O=C(C[C@H]1C[C@H]2c3cc(NC(=O)CC4CC4)ccc3O[C@H]2[C@H](CO)O1)NCc1ccc(-c2ccccc2)cc1	1.9	6.0	-5.8	·	-1.0	23.5[16.7 µM]
CCCN(C)C[C@@H]1OCCCC[C@H](C)Oc2ccc(NC(=O)Nc3cccc4ccccc34)cc2C(=O)N([C@H](C)CO)C[C@@H]1C	·	·	5.3	·	0.9	·
O=C(CCS(=O)(=O)c1ccccc1)Nc1nncs1	3.0	-27.3	67.5*	-7.2	0.2	-1.0
Cc1ccccc1S(=O)(=O)NCC[C@H]1CC[C@@H](NC(=O)C2CCC2)[C@H](CO)O1	·	13.4	8.9	·	-1.3	-6.5[16.7 µM]
CCCOc1ccc2cc(-c3ccccn3)c(=O)oc2c1	-4.4	77.2*	73.8*	-21.2	-2.8	2.9
CC(C)C[C@H](CO)N(Cc1ccccc1)S(=O)(=O)N(Cc1ccccc1)[C@@H](CO)CC(C)C	-0.9	26.9	42.1	-9.2	-4.5	108.7*
Cc1sc2ncnc(Sc3nnnn3-c3ccccc3)c2c1C	·	·	·	-3.6	·	·
C[C@H]1CN([C@@H](C)CO)S(=O)(=O)c2ccc(C3=CCCC3)cc2O[C@H]1CN(C)Cc1ccccc1	·	15.5	·	·	10.7	56.7*[16.7 µM]
CCn1c2ccccc2c2cc(NC(=O)CSc3nnc(-c4ccccc4OC)n3N)ccc21	-2.2	·	·	-0.3	·	133.4*
C[C@@H]1CN([C@@H](C)CO)S(=O)(=O)c2ccc(-c3cccnc3)cc2O[C@@H]1CN(C)C(=O)C1CCCCC1	·	-2.5	·	·	4.6	14.7[16.7 µM]
C[C@@H]1CN([C@@H](C)CO)C(=O)c2cc(C#Cc3ccccc3F)cnc2O[C@@H]1CN(C)S(=O)(=O)c1ccccc1F	-16.8	-4.5	·	·	1.9	56.2*[16.7 µM]
SMILES	FN deposit inh	EWS-Fli inh	PAX8 reporter	Glyco luc inh	AF4-AF9 inh	HIV Env fusion
COc1ccccc1N1CCN(/N=C\c2sccc2C)CC1	-0.8	-59.0	-46.0	-0.3	30.4*	-24.9
Cc1ccc(S(=O)(=O)Nc2ccc3c(c2)C(=O)N([C@H](C)CO)C[C@H](C)[C@H](CN(C)Cc2ccc(Cl)c(Cl)c2)OCCCC[C@H](C)O3)cc1	-9.9	-1.1	16.7	·	1.1	·
O=C(NCC[C@H]1CC[C@@H](NS(=O)(=O)c2ccc(Cl)cc2)[C@@H](CO)O1)Nc1ccc(F)cc1	-8.3	-8.2	-26.7	·	16.0	·
O=C(C[C@@H]1CC[C@H]2[C@@H](COC[C@H](O)CN2C(=O)Nc2ccc(Cl)c(Cl)c2)O1)NCc1ccc(Cl)cc1	-2.8	-2.3	95.3*	·	-1.9	·
C[C@H]1CCCCO[C@@H](CN(C)Cc2ccc(C(F)(F)F)cc2)[C@@H](C)CN([C@@H](C)CO)C(=O)c2cc(NC(=O)Nc3ccc(C(F)(F)F)cc3)ccc2O1	2.0	5.5	-29.1	·	·	81.9*[16.7 µM]
Cn1cnc(S(=O)(=O)N[C@H]2CC[C@H](CC(=O)Nc3ccc(-c4ccccc4)cc3)O[C@H]2CO)c1	·	-2.5	-1.2	·	-1.2	-17.9[16.7 µM]
Cc1cc(C(=O)NCC(c2ccco2)N(C)C)ccc1[N+](=O)[O-] (stereo not drawn)	3.0	-6.2	-0.4	0.1	46.0*	0.1
CC(C)(C)OC(=O)[C@H](Cc1ccccc1)NC(=O)c1nc[nH]c1C(=O)N[C@@H](Cc1ccccc1)C(=O)OC(C)(C)C	-7.7	16.9	103.8*	-0.9	1.6	74.3*
Cn1c2ccccc2c2ccc3c(c21)C(=O)C=CC3=O	-9.7	-4.9	0.2	?	4.0	-43.0
Cc1cc(=O)c2c(N(C)C)cccc2[nH]1	-1.1	5.7	15.6	2.7	31.6*	6.6
O=C(NCC(=O)N1CCN(S(=O)(=O)c2ccccc2)CC1)c1ccc(Br)o1	0.4	13.5	2.0	0.5	-1.8	·
CSc1ccccc1CNc1nc(NCC2CC2)nc2ccsc12	·	31.3	47.9	-1.5	5.7	56.3*
C[C@H](CO)N1C[C@H](C)[C@@H](CN(C)C(=O)c2ccc3c(c2)OCO3)Oc2cc(C#Cc3ccccc3F)ccc2S1(=O)=O	·	24.6	79.4*	·	-0.6	11.5[16.7 µM]
CCC(=O)Nc1ccc2c(c1)C(=O)N(C)C[C@H](OC)[C@@H](C)CN(C(=O)c1ccccn1)[C@@H](C)CO2	-12.2	0.0	2.6	·	26.2*	·
Cc1nc(N2CCC(C)CC2)c2oc3ccccc3c2n1	·	·	·	4.2	·	·
C[C@@H]1CN([C@H](C)CO)C(=O)c2cc(NC(=O)Nc3ccc(C(F)(F)F)cc3)ccc2O[C@@H](C)CCCCO[C@@H]1CN(C)Cc1ccc(Cl)c(Cl)c1	·	4.9	86.0*	·	0.1	8.4[16.7 µM]
Cc1ccc(-c2cc3c(N=O)c4ccccc4c-3n[nH]2)cc1	0.2	79.8*	-78.9	-21.2	-5.1	-161.3

Screens deposited in PubChem BioAssay by Broad Institute.
